From ChEMBL document CHEMBL1671617, “Correlation of antimicrobial resistance with beta-lactamases, the OmpA-like porin, and efflux pumps in clinical isolates of Acinetobacter baumannii endemic to New York City” (2008)
In brackets after ≈: the same amount, converted by molar mass.

Columns and labels:
Assay type in all cases: functional
Acinetobacter baumannii [1] = test: Antimicrobial activity against ISAba1 linked with the blaOXA-51-type beta-lactamase harboring Acinetobacter baumannii lambda clonal group isolate 30 expressing ampC, ompA, adeB, adeM, aadB, aadA1 by agar dilution method
In short: (§1)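 MICs were determined by agar dilution on Mueller-Hinton agar against multidrug-resistant clinical A. baumannii isolates from endemic regional ribotypes, with species confirmed by ribotyping. Selected agents were also tested with and without the efflux inhibitor NMP, fixed at 100 μg/ml in the agar. Meropenem was tested with and without clavulanic acid at 4 μg/ml. A fourfold or greater MIC drop with the additive was scored as significant.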

Acinetobacter baumannii [2] = test: Antimicrobial activity against ISAba1 linked with the blaOXA-51-type beta-lactamase harboring Acinetobacter baumannii beta clonal group isolate 13 expressing ompA, adeB, adeM, aacA4, blaSHV-5 by agar dilution method; in short: as §1
Acinetobacter baumannii [3] = test: Antimicrobial activity against Acinetobacter baumannii nu clonal group isolate 32 expressing ampC, ompA, adeB, adeM, aadB, aadA2 by agar dilution method
In short: (§2)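 Clinical multidrug-resistant A. baumannii isolates from endemic NYC ribotypes, with species identity confirmed by ribotyping. MICs were determined by agar dilution on Mueller-Hinton agar; tobramycin was tested by this method. Agar dilution was also run for selected agents with and without the efflux inhibitor NMP, added to the agar at a fixed 100 μg/ml.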

Acinetobacter baumannii [4] = test: Antimicrobial activity against Acinetobacter baumannii eta clonal group isolate 36 expressing ampC, ompA, adeB, adeM by agar dilution method; in short: as §1
Acinetobacter baumannii [5] = test: Antimicrobial activity against Acinetobacter baumannii nu clonal group isolate 31 expressing ampC, ompA, adeB, adeM, aadB, aadA2 by agar dilution method; in short: as §2
Acinetobacter baumannii [6] = test: Antimicrobial activity against ISAba1 linked with the blaOXA-51-type beta-lactamase harboring Acinetobacter baumannii lambda clonal group isolate 29 expressing ampC, ompA, adeM, aadB, aadA1 by agar dilution method; in short: as §1
Acinetobacter baumannii [7] = test: Antimicrobial activity against Acinetobacter baumannii alpha clonal group isolate 4 expressing ampC, ompA, adeB, adeM, aacC1, aadA1 by agar dilution method; in short: as §1
Acinetobacter baumannii [8] = test: Antimicrobial activity against Acinetobacter baumannii alpha clonal group isolate 5 expressing ampC, ompA, adeB, adeM, aacC1, aadA1 by agar dilution method; in short: as §1
Acinetobacter baumannii [9] = test: Antimicrobial activity against ISAba1 linked with the blaOXA-51-type beta-lactamase harboring Acinetobacter baumannii zeta clonal group isolate 24 expressing ampC, ompA, adeB, adeM, aadA1, aacA4, aacC2, blaSHV-5 by agar dilution method; in short: as §1
Acinetobacter baumannii [10] = test: Antimicrobial activity against ISAba1 linked with the blaOXA-51-type beta-lactamase harboring Acinetobacter baumannii beta clonal group isolate 17 expressing ompA, adeB, adeM, aacA4, blaSHV-5 by agar dilution method; in short: as §1
Acinetobacter baumannii [11] = test: Antimicrobial activity against Acinetobacter baumannii nu clonal group isolate 33 expressing ampC, ompA, adeB, adeM by agar dilution method; in short: as §1
Acinetobacter baumannii [12] = test: Antimicrobial activity against ISAba1 linked with the blaOXA-51-type beta-lactamase harboring Acinetobacter baumannii beta clonal group isolate 9 expressing ampC, ompA, adeB, adeM by agar dilution method; in short: as §1
Acinetobacter baumannii [13] = test: Antimicrobial activity against ISAba1 linked with the blaOXA-51-type beta-lactamase harboring Acinetobacter baumannii zeta clonal group isolate 26 expressing ampC, ompA, adeB, adeM, aadA1, aacA4, aacC2, blaSHV-5 by agar dilution method; in short: as §1
Acinetobacter baumannii [14] = test: Antimicrobial activity against ISAba1 linked with the blaOXA-51-type beta-lactamase harboring Acinetobacter baumannii beta clonal group isolate 15 expressing ompA, adeB, adeM, aacA4, blaSHV-5 by agar dilution method; in short: as §1
Acinetobacter baumannii [15] = test: Antimicrobial activity against Acinetobacter baumannii unique clonal group isolate 39 expressing ampC, ompA, adeM by agar dilution method; in short: as §2
Acinetobacter baumannii [16] = test: Antimicrobial activity against ISAba1 linked with the blaOXA-51-type beta-lactamase harboring Acinetobacter baumannii beta clonal group isolate 11 expressing ompA, adeB, adeM, blaSHV-5 by agar dilution method; in short: as §1
Acinetobacter baumannii [17] = test: Antimicrobial activity against ISAba1 linked with the blaOXA-51-type beta-lactamase harboring Acinetobacter baumannii alpha clonal group isolate 8 expressing ampC, ompA, adeB, adeM, aacC1, aadA1 by agar dilution method; in short: as §1
Acinetobacter baumannii [18] = test: Antimicrobial activity against ISAba1 linked with the blaOXA-51-type beta-lactamase harboring Acinetobacter baumannii zeta clonal group isolate 19 expressing ampC, ompA, adeB, adeM, aacC2 by agar dilution method; in short: as §1
Acinetobacter baumannii [19] = test: Antimicrobial activity against Acinetobacter baumannii alpha clonal group isolate 3 expressing ampC, ompA, adeB, adeM, aacC1, aadA1 by agar dilution method; in short: as §1
Acinetobacter baumannii [20] = test: Antimicrobial activity against Acinetobacter baumannii unique clonal group isolate 37 expressing ampC, ompA, adeB, adeM by agar dilution method; in short: as §1
Acinetobacter baumannii [21] = test: Antimicrobial activity against ISAba1 linked with the blaOXA-51-type beta-lactamase harboring Acinetobacter baumannii alpha clonal group isolate 6 expressing ampC, ompA, adeB, adeM, aacC1, aadA1 by agar dilution method; in short: as §1
Acinetobacter baumannii [22] = test: Antimicrobial activity against ISAba1 linked with the blaOXA-51-type beta-lactamase harboring Acinetobacter baumannii beta clonal group isolate 10 expressing ompA, adeB, adeM, aacA4, blaSHV-5 by agar dilution method; in short: as §1
Acinetobacter baumannii [23] = test: Antimicrobial activity against ISAba1 linked with the blaOXA-51-type beta-lactamase harboring Acinetobacter baumannii alpha clonal group isolate 1 expressing ampC, ompA, adeB, adeM by agar dilution method; in short: as §1
Acinetobacter baumannii [24] = test: Antimicrobial activity against ISAba1 linked with the blaOXA-51-type beta-lactamase harboring Acinetobacter baumannii unique clonal group isolate 40 expressing ampC, ompA, adeB, adeM, aadA1, aacA4, aacC2, blaSHV-5 by agar dilution method; in short: as §1
Acinetobacter baumannii [25] = test: Antimicrobial activity against ISAba1 linked with the blaOXA-51-type beta-lactamase harboring Acinetobacter baumannii beta clonal group isolate 14 expressing ompA, adeB, adeM, aacA4, blaSHV-5 by agar dilution method; in short: as §1
Acinetobacter baumannii [26] = test: Antimicrobial activity against ISAba1 linked with the blaOXA-51-type beta-lactamase harboring Acinetobacter baumannii beta clonal group isolate 12 expressing ompA, adeB, adeM, aacA4, aacC2, blaSHV-5 by agar dilution method; in short: as §1
Acinetobacter baumannii [27] = test: Antimicrobial activity against ISAba1 linked with the blaOXA-51-type beta-lactamase harboring Acinetobacter baumannii beta clonal group isolate 16 expressing ompA, adeB, adeM, aacA4, blaSHV-5 by agar dilution method; in short: as §1
Acinetobacter baumannii [28] = test: Antimicrobial activity against ISAba1 linked with the blaOXA-51-type beta-lactamase harboring Acinetobacter baumannii zeta clonal group isolate 25 expressing ampC, ompA, adeB, adeM, aadA1, aacA4, aacC2, blaSHV-5 by agar dilution method; in short: as §1
Acinetobacter baumannii [29] = test: Antimicrobial activity against Acinetobacter baumannii unique clonal group isolate 38 expressing ampC, ompA, adeB, adeM by agar dilution method; in short: as §2
Acinetobacter baumannii [30] = test: Antimicrobial activity against ISAba1 linked with the blaOXA-51-type beta-lactamase harboring Acinetobacter baumannii alpha clonal group isolate 7 expressing ampC, ompA, adeB, adeM, blaSHV-5 by agar dilution method; in short: as §1
Acinetobacter baumannii [31] = test: Antimicrobial activity against ISAba1 linked with the blaOXA-51-type beta-lactamase harboring Acinetobacter baumannii beta clonal group isolate 18 expressing ompA, adeB, adeM, aacA4, blaSHV-5 by agar dilution method; in short: as §1
Acinetobacter baumannii [32] = test: Antimicrobial activity against ISAba1 linked with the blaOXA-51-type beta-lactamase harboring Acinetobacter baumannii zeta clonal group isolate 20 expressing ampC, ompA, adeB, adeM, aacC2 by agar dilution method; in short: as §1
Acinetobacter baumannii [33] = test: Antimicrobial activity against ISAba1 linked with the blaOXA-51-type beta-lactamase harboring Acinetobacter baumannii zeta clonal group isolate 22 expressing ampC, ompA, adeB, adeM, aadA1, aacA4, aacC2, blaSHV-5 by agar dilution method; in short: as §1
Acinetobacter baumannii [34] = test: Antimicrobial activity against Acinetobacter baumannii eta clonal group isolate 35 expressing ampC, ompA, adeB, adeM by agar dilution method; in short: as §1
Acinetobacter baumannii [35] = test: Antimicrobial activity against Acinetobacter baumannii nu clonal group isolate 34 expressing ampC, ompA, adeB, adeM by agar dilution method; in short: as §1
Acinetobacter baumannii [36] = test: Antimicrobial activity against ISAba1 linked with the blaOXA-51-type beta-lactamase harboring Acinetobacter baumannii zeta clonal group isolate 21 expressing ampC, ompA, adeB, adeM, aacC2, blaSHV-5 by agar dilution method; in short: as §1
Acinetobacter baumannii [37] = test: Antimicrobial activity against Acinetobacter baumannii alpha clonal group isolate 2 expressing ampC, ompA, adeB, adeM, aacC1, aadA1 by agar dilution method; in short: as §1
Acinetobacter baumannii [38] = test: Antimicrobial activity against ISAba1 linked with the blaOXA-51-type beta-lactamase harboring Acinetobacter baumannii zeta clonal group isolate 23 expressing ampC, ompA, adeB, adeM, aadA1, aacA4, aacC2, aphA6 by agar dilution method; in short: as §1
Acinetobacter baumannii [39] = test: Antimicrobial activity against Acinetobacter baumannii lambda clonal group isolate 27 expressing ampC, ompA, adeB, adeM, aadB, aadA1 by agar dilution method; in short: as §1
Acinetobacter baumannii [40] = test: Antimicrobial activity against ISAba1 linked with the blaOXA-51-type beta-lactamase harboring Acinetobacter baumannii lambda clonal group isolate 28 expressing ampC, ompA, adeM, aadB, aadA1 by agar dilution method; in short: as §1

## NC[C@H]1O[C@H](O[C@H]2[C@H](O)[C@@H](O[C@H]3O[C@H](CO)[C@@H](O)[C@H](N)[C@H]3O)[C@H](N)C[C@@H]2N)[C@H](N)C[C@@H]1O [TOBRAMYCIN]
Acinetobacter baumannii [1]
  MIC: > 32 µg/mL
Acinetobacter baumannii [2]
  MIC: > 32 µg/mL
Acinetobacter baumannii [3]
  MIC: > 32 µg/mL
Acinetobacter baumannii [4]
  MIC: 1 µg/mL (≈ 2.14 µM)
Acinetobacter baumannii [5]
  MIC: > 32 µg/mL
Acinetobacter baumannii [6]
  MIC: 16 µg/mL (≈ 34.2 µM)
Acinetobacter baumannii [7]
  MIC: 0.5 µg/mL (≈ 1.07 µM)
Acinetobacter baumannii [8]
  MIC: 0.5 µg/mL (≈ 1.07 µM)
Acinetobacter baumannii [9]
  MIC: > 32 µg/mL
Acinetobacter baumannii [10]
  MIC: > 32 µg/mL
Acinetobacter baumannii [11]
  MIC: 1 µg/mL (≈ 2.14 µM)
Acinetobacter baumannii [12]
  MIC: 2 µg/mL (≈ 4.28 µM)
Acinetobacter baumannii [13]
  MIC: > 32 µg/mL
Acinetobacter baumannii [14]
  MIC: > 32 µg/mL
Acinetobacter baumannii [15]
  MIC: < 0.25 µg/mL
Acinetobacter baumannii [16]
  MIC: 0.5 µg/mL (≈ 1.07 µM)
Acinetobacter baumannii [17]
  MIC: 1 µg/mL (≈ 2.14 µM)
Acinetobacter baumannii [18]
  MIC: 4 µg/mL (≈ 8.56 µM)
Acinetobacter baumannii [19]
  MIC: 0.5 µg/mL (≈ 1.07 µM)
Acinetobacter baumannii [20]
  MIC: 2 µg/mL (≈ 4.28 µM)
Acinetobacter baumannii [21]
  MIC: < 0.25 µg/mL
Acinetobacter baumannii [22]
  MIC: 16 µg/mL (≈ 34.2 µM)
Acinetobacter baumannii [23]
  MIC: < 0.25 µg/mL
Acinetobacter baumannii [24]
  MIC: > 32 µg/mL
Acinetobacter baumannii [25]
  MIC: > 32 µg/mL
Acinetobacter baumannii [26]
  MIC: > 32 µg/mL
Acinetobacter baumannii [27]
  MIC: > 32 µg/mL
Acinetobacter baumannii [28]
  MIC: > 32 µg/mL
Acinetobacter baumannii [29]
  MIC: < 0.25 µg/mL
Acinetobacter baumannii [30]
  MIC: 0.5 µg/mL (≈ 1.07 µM)
Acinetobacter baumannii [31]
  MIC: > 32 µg/mL
Acinetobacter baumannii [32]
  MIC: 4 µg/mL (≈ 8.56 µM)
Acinetobacter baumannii [33]
  MIC: > 32 µg/mL
Acinetobacter baumannii [34]
  MIC: 1 µg/mL (≈ 2.14 µM)
Acinetobacter baumannii [35]
  MIC: 1 µg/mL (≈ 2.14 µM)
Acinetobacter baumannii [36]
  MIC: 4 µg/mL (≈ 8.56 µM)
Acinetobacter baumannii [37]
  MIC: 0.5 µg/mL (≈ 1.07 µM)
Acinetobacter baumannii [38]
  MIC: > 32 µg/mL
Acinetobacter baumannii [39]
  MIC: 0.5 µg/mL (≈ 1.07 µM)
Acinetobacter baumannii [40]
  MIC: 16 µg/mL (≈ 34.2 µM)
